Experimental findings from ChEMBL document CHEMBL1142034, “Inhibitors of HCV NS5B polymerase: synthesis and structure-activity relationships of N-1-heteroalkyl-4-hydroxyquinolon-3-yl-benzothiadiazines” (Bioorg Med Chem Lett, 2005) are described below.

As usually defined, the IC50 is the point on the concentration scale where inhibition reaches its midpoint. A word on the EC50: it is the concentration giving half of the maximal effect. Low values mean greater potency, high ones weaker potency.

Test [1] has as its target T1, RNA-directed RNA polymerase (Hepacivirus hominis, UniProt O39930). The test is described as follows: Inhibitory concentration against RNA dependent RNA polymerase Nonstructural protein 5B of genotype 1a Hepatitis C virus. The essentials: (§1)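 A biochemical assay on NS5B polymerase enzyme gave the IC50 values, run separately for genotype 1a and 1b.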
For test [2], the target named is T1, RNA-directed RNA polymerase. The test can be described thus: Inhibitory concentration against RNA dependent RNA polymerase Nonstructural protein 5B of genotype 1b Hepatitis C virus. The essentials:
as §1

The target is the same in test [3]. The test is described as follows: Effective concentration against RNA dependent RNA polymerase Nonstructural protein 5B of genotype 1b Hepatitis C virus. An outline of the steps: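 Activity measured in an HCV replicon assay, with EC50 values derived from it.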

T1 sequence (O39930 whole entry): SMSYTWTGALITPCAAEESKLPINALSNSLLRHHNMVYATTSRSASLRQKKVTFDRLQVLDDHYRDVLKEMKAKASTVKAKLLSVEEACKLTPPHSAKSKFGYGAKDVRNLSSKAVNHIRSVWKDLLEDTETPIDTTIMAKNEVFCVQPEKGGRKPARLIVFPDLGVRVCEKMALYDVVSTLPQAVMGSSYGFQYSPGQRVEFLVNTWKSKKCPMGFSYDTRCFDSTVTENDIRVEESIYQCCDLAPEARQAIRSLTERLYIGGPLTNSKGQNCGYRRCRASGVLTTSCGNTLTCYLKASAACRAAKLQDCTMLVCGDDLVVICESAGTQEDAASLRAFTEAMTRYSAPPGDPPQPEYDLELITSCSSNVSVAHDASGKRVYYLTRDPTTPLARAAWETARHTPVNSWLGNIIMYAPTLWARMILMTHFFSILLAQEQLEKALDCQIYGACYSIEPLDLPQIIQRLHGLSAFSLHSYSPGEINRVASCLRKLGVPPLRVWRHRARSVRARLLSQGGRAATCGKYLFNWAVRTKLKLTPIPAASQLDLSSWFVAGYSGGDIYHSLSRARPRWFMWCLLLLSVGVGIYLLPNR

As to `O=c1c(C2=Nc3ccccc3S(=O)(=O)N2)c(O)c2ccccc2n1NCC1CCCC1`, the IC50 in test [1] turned out to be 747 nM; in test [2] it was 150 nM.
On to `CCCCNn1c(=O)c(C2=Nc3ccccc3S(=O)(=O)N2)c(O)c2ccccc21`, for which the IC50 in test [1] was 951 nM; in test [2], 161 nM. Further, the EC50 in test [3] was found to be 3480 nM.
Turning to `O=c1c(C2=Nc3ccccc3S(=O)(=O)N2)c(O)c2ccccc2n1NCc1ccoc1`, the 50% inhibitory concentration (IC50) stood at 1550 nM in test [1] and 133 nM in test [2].
For `O=c1c(C2=Nc3ccccc3S(=O)(=O)N2)c(O)c2ccccc2n1NCc1cccs1`, in that order: 2330 nM and 125 nM.
As for `CCC(CC)Nn1c(=O)c(C2=NS(=O)(=O)c3ccccc3N2)c(O)c2ccccc21`, the values for the 50% inhibitory concentration (IC50) in test [1] and in test [2] were 2460 nM and 120 nM, respectively.
The compound `O=c1c(C2=NS(=O)(=O)c3ccccc3N2)c(O)c2cccnc2n1Cc1ccccc1` registered a half-inhibitory concentration (IC50) in test [2] of 83 nM.
On to `CC(Nn1c(=O)c(C2=Nc3ccccc3S(=O)(=O)N2)c(O)c2ccccc21)c1ccccc1` (configuration not stated), for which the IC50 in test [1] is 16500 nM; in test [2] it was 1490 nM.
For `Cc1cccc(CNn2c(=O)c(C3=NS(=O)(=O)c4ccccc4N3)c(O)c3ccccc32)c1`, in that order: 8210 nM and 212 nM.
Compound `CCC(CC)n1c(=O)c(C2=NS(=O)(=O)c3ccccc3N2)c(O)c2cccnc21` returned an IC50 in test [2] of 13200 nM.
On to `O=c1c(C2=Nc3ccccc3S(=O)(=O)N2)c(O)c2ccccc2n1NCc1ccc(Br)cc1`, for which the values for the half-inhibitory concentration (IC50) in test [1] and in test [2] were 10400 nM and 4690 nM, respectively.
The corresponding values for `O=c1c(C2=Nc3ccccc3S(=O)(=O)N2)c(O)c2ccccc2n1NCc1nccs1` are 35800 nM and 674 nM.
The compound `CCC(CC)Cn1c(=O)c(C2=NS(=O)(=O)c3ccccc3N2)c(O)c2cccnc21` registered an IC50 in test [2] of 58 nM.
Take `CC(C)CNn1c(=O)c(C2=NS(=O)(=O)c3ccccc3N2)c(O)c2ccccc21`: the IC50 in test [1] came to 941 nM; in test [2], 101 nM. In test [3], the EC50 was 1350 nM.
Consider `Cc1ccsc1CNn1c(=O)c(C2=NS(=O)(=O)c3ccccc3N2)c(O)c2ccccc21`, for which the IC50 in test [1] amounted to 15000 nM; in test [2], 1190 nM.
In the case of `O=c1c(C2=Nc3ccccc3S(=O)(=O)N2)c(O)c2ccccc2n1NCC1CCCCC1`, the IC50 in test [1] came to 2530 nM; in test [2], 150 nM.
The corresponding values for `CC(C)(C)CCNn1c(=O)c(C2=NS(=O)(=O)c3ccccc3N2)c(O)c2ccccc21` are 411 nM and 135 nM.
The corresponding values for `CCCC(Nn1c(=O)c(C2=NS(=O)(=O)c3ccccc3N2)c(O)c2ccccc21)C(C)C` (configuration not stated) are 6400 nM and 1130 nM.
`CCCC(CC)Nn1c(=O)c(C2=Nc3ccccc3S(=O)(=O)N2)c(O)c2ccccc21` (configuration not stated): the IC50 turned out to be 1890 nM in test [1] and 386 nM in test [2].
For `O=c1c(C2=Nc3ccccc3S(=O)(=O)N2)c(O)c2ccccc2n1NCc1ccccc1`, the IC50 in test [1] stood at 5090 nM; in test [2], 129 nM. In addition, the midpoint of the response in test [3], the EC50, lay at 15700 nM.
`CC(C)Nn1c(=O)c(C2=NS(=O)(=O)c3ccccc3N2)c(O)c2ccccc21`: the IC50 in test [1] was 6350 nM; in test [2], 640 nM.
Consider `CC(C)CCn1c(=O)c(C2=NS(=O)(=O)c3ccccc3N2)c(O)c2cccnc21`, for which the midpoint of inhibition in test [2], the IC50, lay at 69 nM.
Turning to `Cc1ccccc1CNn1c(=O)c(C2=Nc3ccccc3S(=O)(=O)N2)c(O)c2ccccc21`, the results for the IC50 in test [1] and in test [2] were 6120 nM and 481 nM, respectively.
Regarding `O=c1c(C2=NS(=O)(=O)c3ccccc3N2)c(O)c2ccccc2n1NCC1CC1`, the IC50 was 285 nM in test [1] and 145 nM in test [2]. In addition, in test [3], the EC50 was found to be 1050 nM.
For `O=c1c(C2=Nc3ccccc3S(=O)(=O)N2)c(O)c2ccccc2n1NC1CCCCC1`, in that order: 356 nM, 60 nM and 1270 nM.
Take `Cc1ccc(CNn2c(=O)c(C3=Nc4ccccc4S(=O)(=O)N3)c(O)c3ccccc32)cc1`: the concentration for half-maximal inhibition (IC50) in test [1] and in test [2] was above 5000 nM throughout.
In the case of `O=c1c(C2=NS(=O)(=O)c3ccccc3N2)c(O)c2cccnc2n1C1CCCCC1`, inhibition in test [2] was half-maximal at 50000 nM (IC50).
Same read-out and setting: with `CC(C)COn1c(=O)c(C2=Nc3ccccc3S(=O)(=O)N2)c(O)c2cccnc21` the figure was 20500 nM; with `O=c1c(C2=NS(=O)(=O)c3ccccc3N2)c(O)c2cccnc2n1OCc1ccccc1`, 58000 nM.
Take `O=c1c(C2=Nc3ccccc3S(=O)(=O)N2)c(O)c2ccccc2n1NCc1cccnc1`: the IC50 in test [1] is above 5000 nM; in test [2] it was 221 nM.
The corresponding values for `O=c1c(C2=NS(=O)(=O)c3ccccc3N2)c(O)c2ccccc2n1NCc1ccco1` are 3260 nM and 305 nM.
`O=c1c(C2=Nc3ccccc3S(=O)(=O)N2)c(O)c2ccccc2n1NCC1CCC1`: the IC50 was 278 nM in test [1] and 108 nM in test [2]. Further, the EC50 in test [3] was 103 nM.
`CCCCCNn1c(=O)c(C2=NS(=O)(=O)c3ccccc3N2)c(O)c2ccccc21` yielded an IC50 in test [1] of 928 nM.
On to `O=c1c(C2=Nc3ccccc3S(=O)(=O)N2)c(O)c2ccccc2n1NCc1ccccc1Br`, for which the half-maximal inhibitory concentration (IC50) in test [1] was 6720 nM; in test [2], 469 nM.
For `O=c1c(C2=NS(=O)(=O)c3ccccc3N2)c(O)c2ccccc2n1NC1CCOCC1`, the IC50 in test [1] came out at 4630 nM; in test [2], 439 nM.
For `CC(C)CCNn1c(=O)c(C2=Nc3ccccc3S(=O)(=O)N2)c(O)c2ccccc21`, in that order: 629 nM and 134 nM.
For `CCCC(CCC)Nn1c(=O)c(C2=Nc3ccccc3S(=O)(=O)N2)c(O)c2ccccc21`, in that order: 2240 nM and 1800 nM.
As to `O=c1c(C2=NS(=O)(=O)c3ccccc3N2)c(O)c2ccccc2n1NCc1cccc(Br)c1`, the IC50 in test [1] came to 1040 nM; in test [2] it was 75 nM.
In the case of `O=c1c(C2=NS(=O)(=O)c3ccccc3N2)c(O)c2cccnc2n1CC1CCCCC1`, the IC50 in test [2] was found to be 93 nM.
The same measure, in the same setting: next, `CC(c1ccccc1)n1c(=O)c(C2=NS(=O)(=O)c3ccccc3N2)c(O)c2cccnc21` (configuration not stated): 4630 nM.
`O=c1c(C2=NS(=O)(=O)c3ccccc3N2)c(O)c2ccccc2n1NCc1ccc(Cl)s1`: the IC50 in test [1] was 4780 nM; in test [2], 1450 nM.
Compound `O=c1c(C2=NS(=O)(=O)c3ccccc3N2)c(O)c2cccnc2n1CCc1ccccc1` gave an IC50 in test [2] of 1490 nM.
